Reference: ChEMBL document CHEMBL2157936, “Structure-activity relationships for side chain oxysterol agonists of the hedgehog signaling pathway” (ACS Med Chem Lett, 2012)
Each block holds one compound with its values, some of them ahead of it. Active and inactive are the calls of the source. No cut-off for these calls is given here.

Tests used:
[1] = Agonist activity at Hh receptor in mouse C3H10T1/2 cells assessed as fold increase in Gli1 expression at 5 uM by RT-PCR analysis relative to control; format: functional, C3H 10T1/2
[2] = Agonist activity at LXR in mouse C3H10T1/2 cells assessed as fold increase in ABCA1 expression at 5 uM by RT-PCR analysis relative to control; format: functional, C3H 10T1/2
[3] = Selectivity ratio of agonist activity at Hh receptor over agonist activity at LXR in mouse C3H10T1/2 cells; format: functional, C3H 10T1/2
[4] = (§1) Agonist activity at Hh receptor in mouse C3H10T1/2 cells assessed as increase in Gli1 expression by RT-PCR analysis; format: functional, cell-based; details: C3H 10T1/2
Outline: (§2)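 Dose-response in C3H10T1/2 and M2-10B4 cells. Read-out: mRNA of GLI1, PTCH (Hh) or ABCA1 (LXR), expressed relative to the DMSO control. EC50 values were derived from these curves.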

[5] = tested on: C3H 10T1/2; assay: as §1; format: functional, cell-based; outline: as §2
[6] = (§3) Agonist activity at Hh receptor in mouse M210B4 cells assessed as increase in Gli1 expression by RT-PCR analysis; format: functional, cell-based; outline: as §2
[7] = tested on: M210B4; assay: as §3; format: functional, cell-based; outline: as §2
[8] = (§4) Agonist activity at Hh receptor in mouse C3H10T1/2 cells assessed as increase in Ptch expression by RT-PCR analysis; format: functional, cell-based; details: C3H 10T1/2; outline: as §2
[9] = tested on: C3H 10T1/2; assay: as §4; format: functional, cell-based; outline: as §2
[10] = (§5) Agonist activity at Hh receptor in mouse M210B4 cells assessed as increase in Ptch expression by RT-PCR analysis; format: functional, cell-based; outline: as §2
[11] = tested on: M210B4; assay: as §5; format: functional, cell-based; outline: as §2
[12] = Agonist activity at LXR in mouse C3H10T1/2 cells assessed as increase in ABCA1 expression by RT-PCR analysis; format: functional, cell-based; details: C3H 10T1/2; outline: as §2
[13] = Agonist activity at LXR in mouse M210B4 cells assessed as increase in ABCA1 expression by RT-PCR analysis; format: functional, cell-based; outline: as §2
[14] = tested on: C3H 10T1/2; assay: Selectivity ratio of EC50 for LXR to EC50 for Hh receptor in mouse C3H10T1/2 cells; format: cell-based
[15] = tested on: M210B4; assay: Selectivity ratio of EC50 for LXR to EC50 for Hh receptor in mouse M210B4 cells; format: cell-based
[16] = tested on: M210B4; assay: Agonist activity at Hh receptor in mouse M210B4 cells assessed as upregulation of Gli1 at 5 uM after 24 hrs by RT-PCR analysis relative to control; format: functional, cell-based
Outline: (§6)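 Read-out: GLI1 or PTCH mRNA in M2-10B4 cells. Cells were pretreated for 2 h with cyclopamine (5 μM), or left without it, then given OHC (5 μM). mRNA was measured after 24 h of incubation and expressed as fold induction over the DMSO control, set at 1. Data come from a representative experiment run in triplicate.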

[17] = tested on: M210B4; assay: Agonist activity at Hh receptor in mouse M210B4 cells assessed as upregulation of Ptch at 5 uM after 24 hrs by RT-PCR analysis relative to control; format: functional, cell-based; outline: as §6
[18] = tested on: M210B4; assay: Agonist activity at Hh receptor in mouse M210B4 cells assessed as upregulation of Gli1 at 5 uM after 24 hrs by RT-PCR analysis in presence of cyclopamine relative to control; format: functional, cell-based; outline: as §6
[19] = tested on: M210B4; assay: Agonist activity at Hh receptor in mouse M210B4 cells assessed as upregulation of Ptch at 5 uM after 24 hrs by RT-PCR analysis in presence of cyclopamine relative to control; format: functional, cell-based; outline: as §6
[20] = tested on: M210B4; assay: Induction of Hh receptor-mediated osteogenesis in mouse M210B4 cells assessed as fold increase in Osx expression at 5 uM after 24 hrs by RT-PCR analysis relative to control; format: cell-based
Outline: (§7)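 M2-10B4 cells received OHC (5 μM), or the 20(S)-/22(S)-OHC pair (5 μM each). Osterix and alkaline phosphatase mRNA were measured at time points of 24, 48 and 96 h. Expression is relative to the DMSO control. Data come from a representative experiment run in triplicate.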

[21] = tested on: M210B4; assay: Induction of Hh receptor-mediated osteogenesis in mouse M210B4 cells assessed as fold increase in Osx expression at 5 uM after 48 hrs by RT-PCR analysis relative to control; format: cell-based; outline: as §7
[22] = tested on: M210B4; assay: Induction of Hh receptor-mediated osteogenesis in mouse M210B4 cells assessed as fold increase in Osx expression at 5 uM up to 96 hrs by RT-PCR analysis relative to control; format: cell-based; outline: as §7
[23] = tested on: M210B4; assay: Induction of Hh receptor-mediated osteoblast formation in mouse M210B4 cells assessed as increase in ALP expression at 5 uM after 24 hrs by RT-PCR analysis relative to control; format: cell-based; outline: as §7
[24] = tested on: M210B4; assay: Induction of Hh receptor-mediated osteoblast formation in mouse M210B4 cells assessed as increase in ALP expression at 5 uM after 48 hrs by RT-PCR analysis relative to control; format: cell-based; outline: as §7
[25] = tested on: M210B4; assay: Induction of Hh receptor-mediated osteoblast formation in mouse M210B4 cells assessed as increase in ALP expression at 5 uM up to 96 hrs by RT-PCR analysis relative to control; format: cell-based; outline: as §7
[26] = tested on: M210B4; assay: Ratio of EC50 for Hh receptor in mouse M210B4 cells to EC50 for Hh receptor in mouse C3H10T1/2 cells; format: cell-based

SMILES: CC(C)(O)CC[C@](C)(O)[C@H]1CC[C@H]2[C@@H]3CC=C4C[C@@H](O)CC[C@]4(C)[C@H]3CC[C@@]21C
fold change (FC) [1]: 18.1 | fold change (FC) [2]: 10.3 | Selectivity ratio [3]: 1.8

SMILES: CC(C)(O)CCC[C@](C)(O)[C@H]1CC[C@H]2[C@@H]3CC=C4C[C@@H](O)CC[C@]4(C)[C@H]3CC[C@@]21C
fold change (FC) [1]: 107.8 | fold change (FC) [2]: 26.3 | Selectivity ratio [3]: 4.1

SMILES: C[C@H](CCO)[C@H]1CC[C@H]2[C@@H]3CC=C4C[C@@H](O)CC[C@]4(C)[C@H]3CC[C@]12C
fold change (FC) [1]: 4.1 | fold change (FC) [2]: 0.4 | Selectivity ratio [3]: 10.4

EC50 [4]: 540 nM | EC50 [6]: 570 nM | EC50 [8]: 650 nM | EC50 [10]: 580 nM | EC50 [12]: 1530 nM | EC50 [13]: 1540 nM
SMILES: CC(C)C[C@@H](O)C[C@@H](C)[C@H]1CC[C@H]2[C@@H]3CC=C4C[C@@H](O)CC[C@]4(C)[C@H]3CC[C@]12C
fold change (FC) [1]: 87.1 | fold change (FC) [2]: 4.9 | Selectivity ratio [3]: 17.8 | Activity [5]: Dose-dependent effect | Activity [7]: Dose-dependent effect | Activity [9]: Dose-dependent effect | Activity [11]: Dose-dependent effect | Ratio EC50 [14]: 3 | Ratio EC50 [15]: 3 | Activity [16]: Active | Activity [17]: Active | Activity [18]: inactive | Activity [19]: inactive | fold change (FC) [20]: 5 | fold change (FC) [21]: > 30 | Activity [22]: Active | Activity [23]: Active | Activity [24]: Active | Activity [25]: Active | Ratio EC50 [26]: 1.06

SMILES: C[C@H](CCCC(C)(C)O)[C@H]1CC[C@H]2[C@@H]3CC=C4C[C@@H](O)CC[C@]4(C)[C@H]3CC[C@]12C
fold change (FC) [1]: 69.9 | fold change (FC) [2]: 9.8 | Selectivity ratio [3]: 7.1

SMILES: CC(C)CCC[C@@H](C)[C@H]1CC[C@H]2[C@@H]3[C@@H](O)C=C4C[C@@H](O)CC[C@]4(C)[C@H]3CC[C@]12C
fold change (FC) [1]: 1.6 | fold change (FC) [2]: 0.6 | Selectivity ratio [3]: 2.6

SMILES: CC(C)C[C@H](O)C[C@@H](C)[C@H]1CC[C@H]2[C@@H]3CC=C4C[C@@H](O)CC[C@]4(C)[C@H]3CC[C@]12C
fold change (FC) [1]: 32.4 | fold change (FC) [2]: 3.6 | Selectivity ratio [3]: 9

SMILES: CC(C)CC[C@@H](O)[C@@H](C)[C@H]1CC[C@H]2[C@@H]3CC=C4C[C@@H](O)CC[C@]4(C)[C@H]3CC[C@]12C [22(R)-HYDROXYCHOLESTEROL]
fold change (FC) [1]: 4.7 | fold change (FC) [2]: 24.1

SMILES: CC(C)CC[C@H](O)[C@@H](C)[C@H]1CC[C@H]2[C@@H]3CC=C4C[C@@H](O)CC[C@]4(C)[C@H]3CC[C@]12C
fold change (FC) [1]: 52.5 | fold change (FC) [2]: 2.3 | Selectivity ratio [3]: 22.8

SMILES: C[C@H](C(=O)CCC(C)(C)O)[C@H]1CC[C@H]2[C@@H]3CC=C4C[C@@H](O)CC[C@]4(C)[C@H]3CC[C@]12C
fold change (FC) [1]: 6 | fold change (FC) [2]: 21.7

SMILES: CC(C)CCC[C@](C)(O)[C@H]1CC[C@H]2[C@@H]3CC=C4C[C@@H](O)CC[C@]4(C)[C@H]3CC[C@@]21C
fold change (FC) [1]: 91.8 | fold change (FC) [2]: 13.4 | Selectivity ratio [3]: 6.8

SMILES: C[C@@H]([C@H]1CC[C@H]2[C@@H]3CC=C4C[C@@H](O)CC[C@]4(C)[C@H]3CC[C@]12C)[C@@H](O)CCC(C)(C)O
fold change (FC) [1]: 9.9 | fold change (FC) [2]: 2.9 | Selectivity ratio [3]: 3.4

SMILES: C[C@H](C(O)CCC(C)(C)O)[C@H]1CC[C@H]2[C@@H]3CC=C4C[C@@H](O)CC[C@]4(C)[C@H]3CC[C@]12C (mixture of isomers)
fold change (FC) [1]: 1 | fold change (FC) [2]: 0.9
